ChEMBL document CHEMBL1139176, “Tetrazole and ester substituted tetrahydoquinoxalines as potent cholesteryl ester transfer protein inhibitors” (Bioorg Med Chem Lett, 2007)

system: not listed separately; assay: Clearance in rat at 2 mg/kg, iv; type: ADME, organism-based; parameters: dose 2 mg/kg, route intravenous; conditions: in vivo

SMILES | clearance
CCOC(=O)N1c2ccc(C(F)(F)F)cc2N(C(c2cc(C(F)(F)F)cc(C(F)(F)F)c2)c2nnn(C)n2)C[C@H]1CC (stereo in doubt; (D2)-55d) | 13 mL/min/kg

system: not listed separately; assay: Half life in rat at 2 mg/kg, iv; type: ADME, organism-based; parameters: dose 2 mg/kg, route intravenous; conditions: in vivo

SMILES | half-life
CCOC(=O)N1c2ccc(C(F)(F)F)cc2N(C(c2cc(C(F)(F)F)cc(C(F)(F)F)c2)c2nnn(C)n2)C[C@H]1CC (stereo in doubt; (D2)-55d) | 2.4 h

system: not listed separately; assay: Solubility at pH 7.4; type: physicochemical; conditions: buffer

SMILES | Solubility
CCOC(=O)N1c2ccc(C(F)(F)F)cc2N(C(c2cc(C(F)(F)F)cc(C(F)(F)F)c2)c2nnn(C)n2)C[C@H]1CC (stereo in doubt; (D2)-55d) | < 0.01 µg/mL

system: not listed separately; assay: Volume of distribution in rat at 2 mg/kg, iv; type: ADME, organism-based; parameters: dose 2 mg/kg, route intravenous; conditions: in vivo

SMILES | Vd
CCOC(=O)N1c2ccc(C(F)(F)F)cc2N(C(c2cc(C(F)(F)F)cc(C(F)(F)F)c2)c2nnn(C)n2)C[C@H]1CC (stereo in doubt; (D2)-55d) | 2.6 L/kg

target: T1, Cholesteryl ester transfer protein (Homo sapiens, UniProt P11597); assay: Inhibition of CETP in human plasma; type: cell-free; conditions: not given
T1 sequence (P11597 whole entry): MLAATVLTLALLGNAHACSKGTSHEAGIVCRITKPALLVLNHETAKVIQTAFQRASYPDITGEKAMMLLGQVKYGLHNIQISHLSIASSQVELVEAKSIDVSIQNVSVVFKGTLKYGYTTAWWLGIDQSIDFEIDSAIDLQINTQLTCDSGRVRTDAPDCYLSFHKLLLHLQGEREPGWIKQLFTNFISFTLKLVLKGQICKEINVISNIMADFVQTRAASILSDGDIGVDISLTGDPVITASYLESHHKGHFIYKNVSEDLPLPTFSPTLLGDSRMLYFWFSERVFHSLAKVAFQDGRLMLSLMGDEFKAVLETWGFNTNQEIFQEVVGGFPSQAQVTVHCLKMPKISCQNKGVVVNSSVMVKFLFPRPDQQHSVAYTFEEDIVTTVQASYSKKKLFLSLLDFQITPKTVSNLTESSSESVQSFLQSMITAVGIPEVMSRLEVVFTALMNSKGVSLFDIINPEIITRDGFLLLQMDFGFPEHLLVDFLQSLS
Summary of the method: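 Radiometric transfer of ³H-cholesteryl ester from HDL to LDL, with human plasma supplying both CETP and LDL. Inhibitor, plasma and ³H-CE-HDL (diluted to 50 cholesterol) were incubated in 4% (v/v) final DMSO for 6 h at 37 °C. The reaction was stopped with 10 U heparin in 0.3 M MnCl₂ (final) to precipitate LDL, then spun at 1000g and supernatant (2/3 of assay volume) removed. IC50 reported.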

SMILES | IC50
CCC1CN(C(c2cc(C(F)(F)F)cc(C(F)(F)F)c2)c2nnn(C)n2)c2cc(C(F)(F)F)ccc2N1C(=O)N1CCCC1 (stereo unspecified) | 100 µM
CCC1CN(C(c2cc(C(F)(F)F)cc(C(F)(F)F)c2)c2nnn(C)n2)c2cc(C(F)(F)F)ccc2N1CC1CCCC1 (stereo unspecified) | 0.854 µM
CCCCOC(=O)N1c2ccc(C(F)(F)F)cc2N(C(c2cc(C(F)(F)F)cc(C(F)(F)F)c2)c2nnn(C)n2)CC1CC (stereo unspecified) | 1.11 µM
CCOC(=O)N1c2ccc(Br)cc2N(C(C(=O)OC)c2cc(C(F)(F)F)cc(C(F)(F)F)c2)CC1CC (stereo unspecified) | 1.9 µM
CCOC(=O)N1c2ccc(C(F)(F)F)cc2N(C(c2cc(C(F)(F)F)cc(C(F)(F)F)c2)c2nnn(CC(=O)O)n2)CC1CC (stereo unspecified) | 54.6 µM
CCNC(=O)N1c2ccc(C(F)(F)F)cc2N(C(c2cc(C(F)(F)F)cc(C(F)(F)F)c2)c2nnn(C)n2)CC1CC (stereo unspecified) | 46.4 µM
CCCCC(CC)COC(=O)N1c2ccc(C(F)(F)F)cc2N(C(c2cc(C(F)(F)F)cc(C(F)(F)F)c2)c2nnn(C)n2)CC1CC (stereo unspecified) | 62.6 µM
CCC1CN(C(c2cc(C(F)(F)F)cc(C(F)(F)F)c2)c2nnn(C)n2)c2cc(C(F)(F)F)ccc2N1C(=O)N(C)C (stereo unspecified) | 100 µM
CCC1CN(C(c2cc(C(F)(F)F)cc(C(F)(F)F)c2)c2nnn(C)n2)c2cc(C(F)(F)F)ccc2N1C(=O)OCC(C)C (stereo unspecified) | 0.232 µM
CCOC(=O)N1c2ccc(C(F)(F)F)cc2N(C(c2cc(C(F)(F)F)cc(C(F)(F)F)c2)c2nnn(CC(=O)OC(C)(C)C)n2)CC1CC (stereo unspecified) | 14.6 µM
CCOC(=O)N1c2ccc(C(F)(F)F)cc2N(C(c2cc(C(F)(F)F)cc(C(F)(F)F)c2)c2nnn(CC3CC3)n2)CC1CC (stereo unspecified) | 4.55 µM
CCC1CN(C(c2cc(C(F)(F)F)cc(C(F)(F)F)c2)c2nnn(C)n2)c2cc(C(F)(F)F)ccc2N1C(=O)OCc1ccccc1 (stereo unspecified) | 4.4 µM
CCOC(=O)N1c2ccc(C(F)(F)F)cc2N(C(c2cc(C(F)(F)F)cc(C(F)(F)F)c2)c2nnn(CCN(C)C)n2)CC1CC (stereo unspecified) | 7.81 µM
CCOC(=O)N1c2ccc(C(F)(F)F)cc2N(C(c2cc(C(F)(F)F)cc(C(F)(F)F)c2)c2nnn(CCC#N)n2)CC1CC (stereo unspecified) | 3.42 µM
CCOC(=O)N1c2ccc(C(F)(F)F)cc2N(C(c2cc(C(F)(F)F)cc(C(F)(F)F)c2)c2nnn(CC(=O)OC)n2)CC1CC (stereo unspecified) | 32.5 µM
CCC1CN(C(c2cc(C(F)(F)F)cc(C(F)(F)F)c2)c2nnn(C)n2)c2cc(C(F)(F)F)ccc2N1C(=O)N1CCOCC1 (stereo unspecified) | 36.9 µM
CCOC(=O)N1c2ccc(C(F)(F)F)cc2N(C(c2cc(C(F)(F)F)cc(C(F)(F)F)c2)c2nnn(CCC(=O)OC)n2)CC1CC (stereo unspecified) | 4.42 µM
CCC1CN(C(c2cc(C(F)(F)F)cc(C(F)(F)F)c2)c2nnn(C)n2)c2cc(C(F)(F)F)ccc2N1C[C@H]1CC[C@H](CC(=O)O)CC1 (stereo partly specified) | 2.91 µM
CCOC(=O)N1c2ccccc2N(C(Cc2ccccc2)C(=O)OC)CC1CC (stereo in doubt; (D1)-9a) | > 100 µM
CCOC(=O)N1c2ccccc2N(C(Cc2cc(C(F)(F)F)cc(C(F)(F)F)c2)C(=O)OC)CC1CC (stereo in doubt; (D1)-10a) | > 100 µM
CCOC(=O)N1c2ccccc2N(C(C(=O)OC)c2cc(C(F)(F)F)cc(C(F)(F)F)c2)CC1CC (stereo in doubt; (D1)-16a) | 5 µM

SMILES | IC50
CCOC(=O)N1c2cc(Cl)c(Cl)cc2N(C(C(=O)OC)c2cc(C(F)(F)F)cc(C(F)(F)F)c2)CC1CC (stereo in doubt; (D1)-18a) | 92.5 µM
CCOC(=O)N1c2ccc(C(F)(F)F)cc2N(C(C(=O)OC)c2cc(C(F)(F)F)cc(C(F)(F)F)c2)CC1CC (stereo in doubt; (D1)-22a) | 0.5 µM
CCOC(=O)N1c2ccc(C(F)(F)F)cc2N(C(c2cc(C(F)(F)F)cc(C(F)(F)F)c2)c2nnn(C)n2)CC1CC (stereo in doubt; (D1)-28a) | 0.87 µM
CCC1CN(C(c2cc(C(F)(F)F)cc(C(F)(F)F)c2)c2nnn(C)n2)c2cc(C(F)(F)F)ccc2N1C(=O)NCCO (stereo in doubt; (D1)-33a) | 100 µM
CCC1CN(C(c2cc(C(F)(F)F)cc(C(F)(F)F)c2)c2nnn(C)n2)c2cc(C(F)(F)F)ccc2N1CC1CCCCC1 (stereo in doubt; (D1)-39a) | 1.3 µM
CCOC(=O)N1c2ccc(C(F)(F)F)cc2N(C(c2cc(C(F)(F)F)cc(C(F)(F)F)c2)c2nnn(CCO)n2)CC1CC (stereo in doubt; (D1)-46a) | 2.26 µM
CCOC(=O)N1c2ccc(C(F)(F)F)cc2N(C(c2cc(C(F)(F)F)cc(C(F)(F)F)c2)c2nnn(CC(N)=O)n2)CC1CC (stereo in doubt; (D1)-50a) | 5.22 µM
CCOC(=O)N1c2ccc(C(F)(F)F)cc2N(C(c2cc(C(F)(F)F)cc(C(F)(F)F)c2)c2nnn(C)n2)C[C@H]1CC (stereo in doubt; (D1)-55a) | 0.44 µM
CCOC(=O)N1c2ccc(C(F)(F)F)cc2N(C(c2cc(C(F)(F)F)cc(C(F)(F)F)c2)c2nnn(C)n2)C[C@@H]1CC (stereo in doubt; (D1)-55b) | 47.5 µM
CCOC(=O)N1c2ccccc2N(C(Cc2ccccc2)C(=O)OC)CC1CC (stereo in doubt; (D2)-9b) | > 100 µM
CCOC(=O)N1c2ccccc2N(C(Cc2cc(C(F)(F)F)cc(C(F)(F)F)c2)C(=O)OC)CC1CC (stereo in doubt; (D2)-10b) | > 100 µM
CCOC(=O)N1c2ccccc2N(C(C(=O)OC)c2cc(C(F)(F)F)cc(C(F)(F)F)c2)CC1CC (stereo in doubt; (D2)-16b) | 8.6 µM
CCOC(=O)N1c2cc(Cl)c(Cl)cc2N(C(C(=O)OC)c2cc(C(F)(F)F)cc(C(F)(F)F)c2)CC1CC (stereo in doubt; (D2)-18b) | 93.4 µM
CCOC(=O)N1c2ccc(C(F)(F)F)cc2N(C(C(=O)OC)c2cc(C(F)(F)F)cc(C(F)(F)F)c2)CC1CC (stereo in doubt; (D2)-22b) | 0.56 µM
CCOC(=O)N1c2ccc(C(F)(F)F)cc2N(C(c2cc(C(F)(F)F)cc(C(F)(F)F)c2)c2nnn(C)n2)CC1CC (stereo in doubt; (D2)-28b) | 0.23 µM
CCC1CN(C(c2cc(C(F)(F)F)cc(C(F)(F)F)c2)c2nnn(C)n2)c2cc(C(F)(F)F)ccc2N1C(=O)NCCO (stereo in doubt; (D2)-33b) | 4.57 µM
CCC1CN(C(c2cc(C(F)(F)F)cc(C(F)(F)F)c2)c2nnn(C)n2)c2cc(C(F)(F)F)ccc2N1CC1CCCCC1 (stereo in doubt; (D2)-39b) | 5.7 µM
CCOC(=O)N1c2ccc(C(F)(F)F)cc2N(C(c2cc(C(F)(F)F)cc(C(F)(F)F)c2)c2nnn(CCO)n2)CC1CC (stereo in doubt; (D2)-46b) | 2.22 µM
CCOC(=O)N1c2ccc(C(F)(F)F)cc2N(C(c2cc(C(F)(F)F)cc(C(F)(F)F)c2)c2nnn(CC(N)=O)n2)CC1CC (stereo in doubt; (D2)-50b) | 100 µM
CCOC(=O)N1c2ccc(C(F)(F)F)cc2N(C(c2cc(C(F)(F)F)cc(C(F)(F)F)c2)c2nnn(C)n2)C[C@@H]1CC (stereo in doubt; (D2)-55c) | 1.5 µM
CCOC(=O)N1c2ccc(C(F)(F)F)cc2N(C(c2cc(C(F)(F)F)cc(C(F)(F)F)c2)c2nnn(C)n2)C[C@H]1CC (stereo in doubt; (D2)-55d) | 0.143 µM
